The source made the active and inactive calls. No cut-off for these calls is given here.
Columns and labels:
[1] = target: T1, Glucocorticoid receptor (Homo sapiens) (UniProt P04150); assay: Activity at GR (unknown origin)
T1 sequence (whole entry): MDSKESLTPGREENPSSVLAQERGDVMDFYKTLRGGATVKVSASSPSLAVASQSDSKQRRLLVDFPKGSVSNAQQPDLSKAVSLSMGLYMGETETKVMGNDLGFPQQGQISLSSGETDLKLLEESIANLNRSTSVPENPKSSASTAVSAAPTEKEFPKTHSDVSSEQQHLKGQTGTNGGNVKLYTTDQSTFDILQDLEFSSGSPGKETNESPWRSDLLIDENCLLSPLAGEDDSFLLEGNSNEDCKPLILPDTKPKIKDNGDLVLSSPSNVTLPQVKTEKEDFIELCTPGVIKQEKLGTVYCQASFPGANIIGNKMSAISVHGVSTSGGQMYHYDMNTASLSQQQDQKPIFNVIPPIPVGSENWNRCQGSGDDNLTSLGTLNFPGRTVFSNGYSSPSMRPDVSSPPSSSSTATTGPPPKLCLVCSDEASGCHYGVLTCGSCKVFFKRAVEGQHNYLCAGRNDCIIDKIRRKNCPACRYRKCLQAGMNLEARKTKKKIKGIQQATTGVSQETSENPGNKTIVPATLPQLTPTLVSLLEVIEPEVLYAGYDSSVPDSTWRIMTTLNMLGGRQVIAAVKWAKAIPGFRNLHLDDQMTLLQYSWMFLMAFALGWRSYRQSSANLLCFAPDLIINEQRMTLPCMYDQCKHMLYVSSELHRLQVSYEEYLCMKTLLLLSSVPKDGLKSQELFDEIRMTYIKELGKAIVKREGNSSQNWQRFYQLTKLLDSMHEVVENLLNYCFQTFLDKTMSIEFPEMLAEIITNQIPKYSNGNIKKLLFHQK
Method in brief: (§1)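 Eight-point serial dilutions tested in an in-house AlphaScreen-based nuclear receptor panel; activity derived from nonlinear regression curves.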

Mus musculus [2] = assay: In vivo inhibition of ACMSD in CD1 mouse kidney at 5 mg/kg, po after 0.5 to 2 hrs; assay type: functional, organism-based
Method in brief: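 CD1 mice dosed orally at 5 mg/kg in 0.5% (w/v) HPMC in water with 5% (v/v) DMSO; kidneys collected at various times, snap-frozen and ground. Tissue powder homogenised in 50 mM Tris pH 7.5, 0.15 M NaCl with protease inhibitors, spun 38 000g 20 min at 4 °C. Supernatant assayed spectrophotometrically with 30 μM 3-hydroxyanthranilic acid; activity normalised to BCA protein. One-way ANOVA with Dunnett's test.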

Homo sapiens [3] = species: Homo sapiens; assay: Activity at TR (unknown origin); method in brief: as §1
Mus musculus [4] = assay: In vivo inhibition of ACMSD in C57BL/6 mouse assessed as increase in NAD+ levels in liver at 15 and 30 mg/kg/day for 10 days dosed as diet supplement by ion-pair C18- HPLC chromatography; assay type: functional, organism-based
Method in brief: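 Male mice given the compound in the diet for 10 days; vehicle 5% DMSO, 20% PEG. After a 3 h fast, livers snap-frozen and ground; NAD+ extracted by sonication in HClO4, quantified by ion-pair C18 HPLC and normalised to BCA protein. One-way ANOVA with Dunnett's test.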

[5] = target: T2, Nuclear receptor subfamily 1 group I member 2 (Homo sapiens, UniProt O75469); assay: Activity at PXR (unknown origin); method in brief: as §1
T2 sequence (O75469 whole entry): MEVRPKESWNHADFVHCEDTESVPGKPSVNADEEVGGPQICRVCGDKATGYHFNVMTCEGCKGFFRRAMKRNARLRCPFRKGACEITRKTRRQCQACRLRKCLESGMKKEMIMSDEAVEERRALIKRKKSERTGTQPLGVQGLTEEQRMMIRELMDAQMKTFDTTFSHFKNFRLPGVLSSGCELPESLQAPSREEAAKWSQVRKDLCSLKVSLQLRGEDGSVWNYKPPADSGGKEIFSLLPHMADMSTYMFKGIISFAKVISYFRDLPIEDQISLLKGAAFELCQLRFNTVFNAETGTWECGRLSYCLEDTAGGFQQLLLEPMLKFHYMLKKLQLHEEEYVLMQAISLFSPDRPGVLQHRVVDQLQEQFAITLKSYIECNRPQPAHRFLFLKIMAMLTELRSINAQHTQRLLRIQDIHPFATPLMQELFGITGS

[6] = AUClast in mouse liver at 5 mg/kg, po measured up to 8 hrs post dose; assay type: ADME, organism-based; design: dose 5 mg/kg, time < 8 hr, route oral
Method in brief: (§2)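 Mice dosed orally at 5 mg/kg in 0.5% (w/v) HPMC in water with 5% (v/v) DMSO; blood, liver and kidney concentrations followed to 8 h. AUC0–8h given in h·ng/mL; parameters reported as means.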

[7] = Ratio of AUClast in mouse kidney to blood at 5 mg/kg, po measured up to 8 hrs post dose
[8] = Ratio of AUClast in mouse liver to blood at 5 mg/kg, po measured up to 8 hrs post dose
[9] = Tmax in CD1 mouse at 5 mg/kg, po measured up to 8 hrs post dose; assay type: ADME, organism-based; conditions: in vivo; method in brief: as §2
[10] = Half life in CD1 mouse at 0.5 mg/kg, iv measured up to 24 hrs post dose; assay type: ADME, organism-based; conditions: in vivo
Method in brief: (§3)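 Mice given 0.5 mg/kg IV in saline containing 5% (v/v) DMSO and 20% (v/v) PEG400; blood pharmacokinetic parameters reported as means.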

HepG2 = assay: Cytotoxicity against human HepG2 cells assessed as reduction in cell viability after 4 hrs by celltiter-glo assay; assay type: cell-based; conditions: hepg2, 4 h
Method in brief: (§4)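 HepG2 or AML12 cells, 5 × 10^3 per well, exposed to compound for 4 h at 37 °C. Viability read as ATP by CellTiter-Glo luminescence; tamoxifen control.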

[11] = Cmax in CD1 mouse at 5 mg/kg, po measured up to 8 hrs after dose; assay type: ADME, organism-based; design: dose 5 mg/kg, route oral; conditions: in vivo; method in brief: as §2
Homo sapiens [12] = species: Homo sapiens; assay: Activity at RXR (unknown origin); method in brief: as §1
Cytochrome P450 2C19 = Cytochrome P450 2C19 (Homo sapiens, UniProt P33261); assay: Inhibition of recombinant human CYP2C19 expressed in baculosomes expression system using fluorogenic-BOMCC as substrate by fluorescent homogeneous assay; assay type: ADME
Method in brief: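 Recombinant CYP baculosomes with fluorogenic substrates, at concentrations below their Km; homogeneous fluorescence read-out, run in triplicate. IC50 classes: <1 μM potent, 1–10 μM moderate, >10 μM weak or none.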

Homo sapiens [13] = species: Homo sapiens; assay: Activity at LXR (unknown origin); method in brief: as §1
[14] = Drug uptake in mouse central nervous system at 5 mg/kg, po; assay type: ADME, organism-based; conditions: in vivo
[15] = Clearance in CD1 mouse at 0.5 mg/kg, iv measured up to 24 hrs post dose; assay type: ADME, organism-based; conditions: in vivo; method in brief: as §3
[16] = Cytotoxicity against mouse AML-12 cells assessed as reduction in cell viability after 4 hrs by celltiter-glo assay; assay type: cell-based; conditions: aml-12, 4 h; method in brief: as §4

Sequence of Cytochrome P450 2C19 (P33261 whole entry): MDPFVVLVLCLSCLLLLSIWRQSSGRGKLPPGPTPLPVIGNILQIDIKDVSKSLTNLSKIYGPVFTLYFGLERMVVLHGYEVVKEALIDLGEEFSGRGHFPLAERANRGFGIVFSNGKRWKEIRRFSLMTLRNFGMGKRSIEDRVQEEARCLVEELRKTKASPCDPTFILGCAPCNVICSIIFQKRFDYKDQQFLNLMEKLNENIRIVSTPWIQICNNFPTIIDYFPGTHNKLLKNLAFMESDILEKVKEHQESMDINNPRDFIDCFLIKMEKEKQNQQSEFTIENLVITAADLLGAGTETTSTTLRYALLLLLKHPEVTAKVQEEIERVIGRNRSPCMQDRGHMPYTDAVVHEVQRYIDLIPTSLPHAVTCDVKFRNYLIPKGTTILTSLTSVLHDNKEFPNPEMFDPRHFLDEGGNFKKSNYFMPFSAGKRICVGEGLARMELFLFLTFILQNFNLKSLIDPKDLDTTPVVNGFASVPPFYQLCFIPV

N#Cc1c(-c2cccs2)nc(SCc2cccc(CC(=O)O)c2)[nH]c1=O
Activity [1]: inactive
inhibition (Mus musculus [2]): Active
Activity (Homo sapiens [3]): inactive
inhibition (Mus musculus [4]): Active
Activity [5]: Not Active
AUC(0-t) at 8 h [6]: 19200 ng·h/mL
Kp at 8 h [7]: 2.9
Kp at 8 h [8]: 1.5
Tmax [9]: 2 h
half-life [10]: 5.33 h
Activity (HepG2): Non-Toxic
Cmax [11]: 2570 ng/mL
Activity (Homo sapiens [12]): inactive
IC50 (Cytochrome P450 2C19): > 10 µM
Activity (Homo sapiens [13]): inactive
Drug uptake [14]: Not Active
clearance [15]: 0.78 mL/min/kg
Activity [16]: Non-Toxic

From ChEMBL document CHEMBL4024800, “α-Amino-β-carboxymuconate-ε-semialdehyde Decarboxylase (ACMSD) Inhibitors as Novel Modulators of De Novo Nicotinamide Adenine Dinucleotide (NAD+) Biosynthesis” (J Med Chem, 2018)
